This note sets out measurements from ChEMBL document CHEMBL2311493, “Focused pseudostatic hydrazone libraries screened by mass spectrometry binding assay: optimizing affinities toward γ-aminobutyric acid transporter 1” (J Med Chem, 2013).

Molecules are shown by their SMILES.

Test [1] has as its target Sodium- and chloride-dependent GABA transporter 1 (Mus musculus) (UniProt P31648). Nature of the test: Binding affinity to mouse GAT1 expressed in HEK293 cells membranes assessed as remaining [2H10]NO711 binding level at 10 uM using LC-ESI-MS/MS analysis by [2H10]NO711 binding inhibition assay. The test is classed as cell membranes. In outline: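 Membranes from HEK293 cells stably expressing mGAT1, ~0.1 mg/mL protein, in pH 7.1 phosphate buffer with 1 M NaCl and 1% DMSO final. A single aldehyde (10 μM) and hydrazine 10 (100 μM) were incubated 4 h at 37 °C with the target to form the hydrazone. NO711 marker (20 nM) was then added for 40 min. Bound marker was recovered by filtration, 1 M NaCl washes and MeOH elution, then quantified by LC-ESI-MS/MS against [²H₁₀]NO711 internal standard. Result is % remaining specific binding, n = 4.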

Test [2] concerns the target T1, Sodium- and chloride-dependent GABA transporter 1 (Mus musculus, UniProt P31648). Nature of the test: Inhibition of [3H]GABA uptake at mouse GAT1 expressed in HEK293 cells after 25 mins by scintillation counting analysis. Conditions: read-out: pIC50 (converted). The test is classed as cell-based.
Test [3] deals with T1, Sodium- and chloride-dependent GABA transporter 1. Nature of the test: Binding affinity to mouse GAT1 expressed in HEK293 cells membranes using LC-ESI-MS/MS analysis by [2H10]NO711 binding inhibition assay. It is filed as cell membranes. An outline of the steps: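 Full competition with NO711 marker (20 nM) on mGAT1 HEK293 membranes in pH 7.1 phosphate buffer containing 1 M NaCl. Eight competitor concentrations, triplicate points. Bound marker was quantified by LC-ESI-MS/MS. Specific binding is total minus nonspecific. IC50 came from a one-site nonlinear fit and was converted to Ki by Cheng–Prusoff. pKi is mean ± SEM of at least three experiments.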

On to `O=C(O)C1CCCN(CCN/N=C/c2ccccc2-c2c(F)cc(F)cc2F)C1` (stereo not drawn), for which the Activity in test [1] was less than 5%. In test [2], the IC50 is 255 nM. In test [3], this molecule showed a Ki of 30.6 nM.
Take `O=C(O)C1CCCN(CCN/N=C/c2ccccc2-c2cccc(F)c2F)C1` (stereo not drawn): in test [1], the Activity is less than 5%. Also, the IC50 in test [2] was 1500 nM. The molecule also gave a Ki in test [3] of 204 nM.
The corresponding values for `COc1cc(F)ccc1-c1ccccc1/C=N/NCCN1CCCC(C(=O)O)C1` (stereo not drawn) are less than 5%, 7350 nM and 760 nM.
As for `O=C(O)C1CCCN(CCN/N=C/c2ccccc2-c2ccccc2)C1` (stereo not drawn), the Activity in test [1] is less than 5%. The IC50 in test [2] was 4920 nM. The Ki in test [3] was 652 nM.
The corresponding values for `O=C(O)C1CCCN(CCN/N=C/c2ccccc2-c2c(F)cccc2F)C1` (stereo not drawn) are less than 5%, 998 nM and 131 nM.
For `O=C(O)C1CCCN(CCN/N=C/c2ccccc2-c2ccc(Cl)cc2Cl)C1` (stereo not drawn), the Activity in test [1] is less than 5%. The IC50 in test [2] was 61.2 nM. In test [3], this molecule had a Ki of 8.05 nM.
